Experiment: Toxicity liver stage against HepG2, at 10uM
Type: cell-based
Parameters: test concentration 10 uM, cell line HepG2-A16-CD81EGFP
Conditions: human, HepG2-A16-CD81EGFP cells; read-out: INHIBITION
Outline: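 Uninfected HepG2-A16-CD81EGFP cells, 3 × 10^3 per well, 1536-well, plated on prespotted compound at 10 μM final, parasite-free screening media added to match infected plates; puromycin 10 μM positive, DMSO 0.5% negative; run in parallel with 48 h PbLuc assay at 37 °C, 5% CO2; viability by CellTiter-Glo luminescence, normalized to controls.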

| Compound | cytotoxicity at 10 µM |
| --- | --- |
| Cc1nc(C)c2c(n1)CCN(C(=O)CN(C)C)CC2 | -4.51% |
| CCCc1cc(C(=O)Nc2nc(SC)ns2)n(C)n1 | 8.49% |
| COc1cccc(N2CCN(Cc3ccc4occc4c3)CC2=O)c1 | 24% |
| CNS(=O)(=O)c1ccc(CNC(=O)N(CC(C)C)C(C)C)cc1 | 4.5% |
| Cc1noc([C@H]2C[C@H]3OCC[C@H]3N(C3CCC3)C2)n1 | -129% |
| CC(O)CN1CCC(CN(C)C(=O)NC2CC2)CC1 (configuration not stated) | 5.55% |
| CCn1cncc1CN1CCN(CC2(c3ccc(C)cc3)CC2)CC1 | -10.7% |
| COc1ccc(-c2ccccc2CN)c(OC)c1 | 7.35% |
| CN(CCCC#N)C1CCCN(Cc2noc(C3CC3)n2)C1 (configuration not stated) | -14.5% |
| CC(C)c1cccc(S(=O)(=O)NCCCN2CCC(O)CC2)c1 | 12.9% |
| CN(C)C(=O)COCC1CN(Cc2ccsc2)Cc2nccn2C1 (configuration not stated) | -72.3% |
| CCn1cc(NC(=O)C(C)n2ncc(Cl)c2C)c(C(=O)NCC(C)C)n1 (configuration not stated) | 0.557% |
| COc1coc(C(=O)Nc2ccncc2)cc1=O | -14.4% |
| O=C(c1cc(-c2ccn(CC3CC3)n2)n2ccccc12)N1CCCO1 | 5.07% |
| CC(Cn1cccn1)NC(=O)NCCc1cccnc1 (configuration not stated) | -5.25% |
| CCc1nc2ccccc2c(=O)n1CC1(O)CCN(C(=O)C(C)C)CC1 | -24.3% |
| CCc1ncncc1C(=O)NCCNS(=O)(=O)c1ccc(C)cc1 | -5.95% |
| O=S(=O)(c1cccs1)N1CCN(Cc2nc(-c3ccco3)cs2)CC1 | 21.2% |
| COC(=O)c1ccc(N2CCN(C(=O)c3cc(C)on3)C(C)C2)cc1 (configuration not stated) | -7.85% |
| COCc1cc(N2C[C@@H](C)[C@](O)(C3CC3)C2)ncn1 | 3.73% |
| CN1CCN(C(=O)C2CC=CC2)c2ccccc21 | 14.9% |
| CC(=O)NC(C)C1=CCCN(Cc2ccc(C(=O)O)cc2)C1 (configuration not stated) | -12.1% |
| Cc1cc(C)c(CNc2nc3ccccc3cc2CO)c(=O)[nH]1 | 6.37% |

| Compound | cytotoxicity at 10 µM |
| --- | --- |
| Cc1cc(CN(C)C(=O)NC2CCS(=O)(=O)C2)no1 (configuration not stated) | -1.61% |
| CSCCCN1CCC(c2nnc(Cn3ccnc3)n2C2CC2)CC1 | 0.872% |
| CN(C)S(=O)(=O)N1CCC(Oc2cccnn2)CC1 | 3.05% |
| Cc1cc(C(=O)NC2(C#N)CCCC2)c(C)n1-c1cccnc1 | -3.15% |
| O=C(NCCNS(=O)(=O)N1CCCCCC1)c1ncccc1O | -6.11% |
| CCn1cc(CN2CCCC(c3[nH]ncc3-c3ccc(C)cc3)C2)cn1 (configuration not stated) | -1.67% |
| CN(Cc1coc(-c2ccccc2)n1)CC1CCCN1c1cccnn1 (configuration not stated) | -10.4% |
| CCN1C[C@H]2[C@@H](C1)N(S(=O)(=O)c1ccccc1)CC[C@H]2OC | -75.3% |
| CC1CN(CC(=O)N2CCCC2)CCN1c1ccc2nncn2n1 (configuration not stated) | -5.46% |
| CC(C)c1nnsc1CNC(=O)C1CCN(C(C)C)CC1 | -8.05% |
| CC(=O)c1cccc(NC(=O)NCCOCC2CC2)c1 | 5.11% |
| CNC(=O)Cc1noc(-c2cc3c(s2)CCCC3)n1 | 0.403% |
| COc1cccc(OCC(=O)NS(=O)(=O)c2cccnc2)c1 | -12.1% |
| Cc1ccccc1OCCCC(=O)NCC1CN(C)CCO1 (configuration not stated) | -8.69% |
| CN(Cc1cccnc1)C1CC2(CCN(C(=O)c3cscn3)CC2)C1 | 1.02% |
| CNC(=O)COc1ccc(-c2ccccc2)nc1 | 1.76% |
| O=C(Nc1ccccc1Cl)N1CCN(CC2CC2)[C@@H]2CS(=O)(=O)C[C@@H]21 | 2.72% |
| CC(C)(O)CCc1cccc(C(=O)N[C@H](C(N)=O)c2ccccc2)c1 | -4.21% |
| Cc1nnc([C@@H]2C[C@H]3CN(C(=O)c4c(C)noc4C)C[C@H]3O2)[nH]1 | 15.2% |
| O=C1COc2cc(C(=O)NS(=O)(=O)c3cc(Cl)ccc3Cl)ccc2N1 | -7.96% |
| Cc1nc(CN2CC3(CCN(c4ncccn4)C3)CC2=O)cs1 (configuration not stated) | 5.31% |
| COc1cc(CNC(=O)CNc2cc(Cl)ccc2OC)ccn1 | -8.92% |
| CCCNC(=O)C(C)Nc1ccn(Cc2ccccn2)n1 (configuration not stated) | -5.95% |

| Compound | cytotoxicity at 10 µM |
| --- | --- |
| O=C(CC1COCCN1S(=O)(=O)c1ccccc1)NCc1ccccn1 (configuration not stated) | 4.48% |
| CC(=O)N[C@@H]1CN(CC(=O)NCc2ccccc2C)C[C@H]1C(C)C | 4.25% |
| Cc1cnn(CC(C)NCc2csc(-c3ncccn3)n2)c1 (configuration not stated) | -6.94% |
| Cc1cc(F)ccc1NS(=O)(=O)c1cc2c(c(C(=O)O)c1)OCCO2 | -6.56% |
| CCC(C(=O)NC(C)(C)C)n1ccc2ncccc2c1=O (configuration not stated) | 3.69% |
| Cn1cccc1C(=O)N1CC[C@H]2[C@H]1CCN2CC1CCOCC1 | -4.81% |
| COCCN1C[C@@H](C)[C@@]2(COCCN(C(=O)c3ccoc3)C2)C1 | 7.4% |
| Cc1nc(C2CCCN2C(=O)CNS(C)(=O)=O)no1 (configuration not stated) | 17.1% |
| OCCOc1cc(F)ccc1NCc1ccc(F)c(F)c1 | -6.38% |
| COc1ccc(CCNC2CCCN(c3ccc(C)nn3)C2)cc1 (configuration not stated) | -3.65% |
| COC1CCCN(CCCc2cn[nH]c2)C1 (configuration not stated) | 2.24% |
| CCc1ncnc2c1CCN(CCOC)CC2 | 5.19% |
| Cc1cccc(CN2CCCC2c2cccc(CCC(=O)O)n2)c1 (configuration not stated) | -12.6% |
| Cc1noc(C)c1-c1cccc(CC2CCN(C(=O)CN)C2)n1 (configuration not stated) | -3.36% |
| Cc1cc(C)c(C(=O)Nc2cccc(CN3CCC(CO)CC3)c2)o1 | -140% |
| CCN1CCOCC12CCN(C(=O)C1CCCC1)CC2 | -0.272% |
| CCC(=O)Nc1ncn(Cc2cccnc2)n1 | -11.3% |
| COc1ccccc1CNCc1nn(-c2ccccc2)c2c1CCC2 | 34.4% |
| COCCO[C@H]1CCN(Cc2cccnc2)[C@H]1Cc1cccnc1 | 0.0623% |
| Cc1cnn(CCNCc2c(C)nn(-c3ccccc3)c2C)c1 | -14.1% |
| Cc1cccc(C)c1NC(=O)CN(C)C(C)c1nc(C(C)(C)C)no1 (configuration not stated) | -6.85% |
| O=C(C[C@@H]1COC[C@H]2CN(Cc3ccc(F)cc3)C[C@@H]12)N1CCOCC1 | 7.75% |
| NC(=O)c1cnc(NC2CCN(c3ccccc3)CC2)c(Cl)c1 | 6.07% |

| Compound | cytotoxicity at 10 µM |
| --- | --- |
| CC(=O)N(C)c1nc(Cn2nnnc2C2CCCC2)cs1 | 2.11% |
| COC(=O)CCN1CCC(C(=O)c2cc(F)ccc2F)CC1 | -11.1% |
| c1cnc2nc(C3CCNCC3)[nH]c2c1 | 9.57% |
| CC/C=C(\C)CN1CCC(CNC(=O)c2c[nH]c(=O)c(Cl)c2)C1 (configuration not stated) | -13.2% |
| COC(=O)C(NC(=O)C1CCC1)c1cc(F)ccc1F (configuration not stated) | 5.54% |
| c1cnc(NCCCOC2CCOCC2)nc1 | -2.96% |
| CCc1nc2c(c(C)c(C)n2Cc2cccnc2)c(N)c1C | 6.7% |
| CN1CCC2(CC1)C(=O)N(CC1CC1)c1ccccc12 | 3.21% |
| CCS(=O)(=O)N1CCC(OC)c2ccccc2N(CC(=O)NC)C(=O)C1 (configuration not stated) | -1.42% |
| O=C1CCCN1CCN1CC[C@@]2(O)CCN(c3ncccn3)C[C@H]2C1 | -2.61% |
| CC(CO)Nc1ccc(-c2nc(Cc3ccc(F)cc3)no2)cn1 (configuration not stated) | -11.9% |
| CC1CCN(C(=O)CSCc2nc(C3CC3)no2)CC1 | 1.26% |
| CCC(C)NC(=O)CN1CCOCC1 (configuration not stated) | -5.74% |
| CCN(Cc1ccc2c(c1)OCO2)S(=O)(=O)N(C)C(C)C | 8.55% |
| CSc1ccccc1C(=O)N1CCOC(CCN(C)C)C1 (configuration not stated) | 7.46% |
| C[C@H]1CN2C[C@H](O)CC2CN1Cc1ccc2nccnc2c1 (some centres not stated) | -1.23% |
| O=C(c1cscn1)N1CCCC12CCCN(S(=O)(=O)c1ccccc1)C2 (configuration not stated) | 4.35% |
| Cc1nc(NC(=O)C(C)N(C)Cc2cccc(C#N)c2)sc1C (configuration not stated) | -0.506% |
| CCCC1(CO)CCCN(C(=O)CNC(N)=O)C1 (configuration not stated) | 0.83% |
| NC(=O)NC(=O)CNC1(c2ccc(Cl)cc2)CCC1 | 9.23% |
| Cc1cc(S(=O)(=O)N2CCCc3cc(Br)ccc32)sc1C(=O)O | 2.91% |
| CN(CC(C)(C)C)c1ccc(C(=O)NCCCc2ccccn2)cn1 | -49.1% |
| Cc1cccc(N2CCN(CCC(=O)NCc3ccc(C)s3)CC2)c1 | -0.432% |

| Compound | cytotoxicity at 10 µM |
| --- | --- |
| O=C(CN(CC1CCC1)CC(F)(F)F)N1CCOCC1 | -13.1% |
| CC(C)Cc1nc(CN2CCOC(Cn3cccn3)C2)no1 (configuration not stated) | -28.9% |
| Cc1ccc(CNC(C)c2ccc(N3CCN(C)CC3)c(F)c2)o1 (configuration not stated) | -2.76% |
| CN(C)CCN1CCOCC2(CCCN(C(=O)c3ccoc3)C2)C1 (configuration not stated) | 4.87% |
| CCOCC(O)CN1CCN(C(=O)c2ccc(N(C)C)nn2)CC1 (configuration not stated) | -13.1% |
| CCOc1ncnc2c1CCN(Cc1cccs1)CC2 | 10.2% |
| CNC(=O)C1(C)CN(Cc2cn(C)c3ccc(F)cc23)CCO1 (configuration not stated) | 0.187% |
| c1csc(-c2nc(CN3CCN(c4cnccn4)CC3)co2)c1 | -5.67% |
| COc1cccc(-c2nc(CNCCn3cccn3)cs2)c1 | 2.43% |
| COc1cc(CN2CCCCCC2c2cccs2)cc(OC)c1O (configuration not stated) | 8.6% |
| O=C(CCn1nc(C(F)(F)F)c(Br)c1C1CC1)NN1CCOCC1 | 8.85% |
| CN(C)c1ccc(C(=O)N2Cc3cnc(C(C)(C)C)nc3C2)cc1 | -5.51% |
| c1cc(N2CCCC2c2cnccn2)ncn1 (configuration not stated) | -22.4% |
| O=C(c1ccncc1)N1CCCN(Cc2nnc(C3CC3)o2)CC1 | 1.91% |
| Cc1nnc(SCCCNC(=O)c2ccc3c(c2)OCO3)s1 | 8.8% |
| N#CC1Sc2nnc(-c3ccccc3Br)n2N=C1N (configuration not stated) | -4.81% |
| Cc1cc(C[C@@H]2CCC[C@H]2NCc2ccccc2C(F)(F)F)on1 | 2.8% |
| CN(C)C(=O)[C@@H]1CCO[C@@H]2CCN(Cc3ccc4c(c3)OCO4)C[C@@H]21 | -3.76% |
| CC(C)(C)c1n[nH]c(C2CN(Cc3nnc(C4CC4)o3)CCO2)n1 (configuration not stated) | -6.55% |
| CCC(C)(CC(=O)OC)NCc1cc(C)on1 (configuration not stated) | -1.88% |

From ChEMBL document CHEMBL4513216, “Probing the Open Global Health Chemical Diversity Library for Multistage-Active Starting Points for Next-Generation Antimalarials” (ACS Infect Dis, 2020)
